Reference: ChEMBL document CHEMBL4138147, “Discovery of a fluorescent probe with HDAC6 selective inhibition” (Eur J Med Chem, 2017)
The source made the active and inactive calls. The calls are words filed in the database; no cut-off is given here.

Tests used:
[1] = target: Histone deacetylase 5 (Homo sapiens, UniProt Q9UQL6); test: Inhibition of HDAC5 (unknown origin) using Boc-Lys(acetyl)-AMC as substrate after 30 mins by fluorescence assay
Procedure, shortened: (§1)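 The HDAC isoform was incubated with substrate and compound (from a 10% DMSO dilution, 5 μL into a 50 μL reaction) at 37 °C for 30 min. The reaction was stopped with developer containing trypsin and TSA.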

[2] = target: Histone deacetylase 1 (Homo sapiens, UniProt Q13547); test: Inhibition of human recombinant full-length HDAC1 (1 to 482 residues) expressed in baculovirus using Boc-Lys(acetyl)-AMC as substrate after 30 mins by fluorescence assay
Sequence of Histone deacetylase 1 (Q13547 whole entry, the tested form may be a part): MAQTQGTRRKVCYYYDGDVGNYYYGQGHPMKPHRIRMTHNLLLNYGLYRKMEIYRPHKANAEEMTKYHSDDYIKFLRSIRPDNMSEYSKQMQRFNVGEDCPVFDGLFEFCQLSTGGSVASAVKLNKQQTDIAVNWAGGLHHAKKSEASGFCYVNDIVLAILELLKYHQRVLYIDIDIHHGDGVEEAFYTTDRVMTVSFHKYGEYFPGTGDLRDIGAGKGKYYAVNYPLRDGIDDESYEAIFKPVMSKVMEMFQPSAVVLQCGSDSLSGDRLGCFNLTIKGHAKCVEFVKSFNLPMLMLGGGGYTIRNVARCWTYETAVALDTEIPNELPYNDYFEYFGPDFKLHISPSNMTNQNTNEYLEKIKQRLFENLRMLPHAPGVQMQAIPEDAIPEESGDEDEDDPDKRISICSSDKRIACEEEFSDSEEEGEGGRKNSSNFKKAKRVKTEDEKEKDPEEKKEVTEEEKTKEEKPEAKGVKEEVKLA

[3] = target: Histone deacetylase 2 (Homo sapiens, UniProt Q92769); test: Inhibition of human recombinant full-length C-terminal GST-tagged HDAC2 expressed in baculovirus infected Sf9 cells using Boc-Lys(acetyl)-AMC as substrate after 30 mins by fluorescence assay; assay type: cell-based
Sequence of Histone deacetylase 2 (Q92769 whole entry): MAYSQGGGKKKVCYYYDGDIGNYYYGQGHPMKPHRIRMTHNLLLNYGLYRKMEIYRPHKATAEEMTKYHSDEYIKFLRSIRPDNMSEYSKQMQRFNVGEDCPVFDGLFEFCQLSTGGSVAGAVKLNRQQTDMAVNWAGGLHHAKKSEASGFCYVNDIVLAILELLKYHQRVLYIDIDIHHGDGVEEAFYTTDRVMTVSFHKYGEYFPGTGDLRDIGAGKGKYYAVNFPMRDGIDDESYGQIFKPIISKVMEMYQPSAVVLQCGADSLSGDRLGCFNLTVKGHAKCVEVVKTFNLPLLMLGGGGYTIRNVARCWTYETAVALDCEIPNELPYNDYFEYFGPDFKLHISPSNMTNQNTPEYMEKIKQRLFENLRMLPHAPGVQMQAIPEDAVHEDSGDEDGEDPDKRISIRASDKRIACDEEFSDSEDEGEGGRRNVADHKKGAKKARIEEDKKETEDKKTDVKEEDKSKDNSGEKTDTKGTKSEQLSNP

[4] = target: T1, Protein deacetylase HDAC6 (Homo sapiens) (UniProt Q9UBN7); test: (§2) Binding affinity to HDAC6 in aggresomes of human A549 cells assessed as formation of aggresome-like structures at 2 uM added after 24 hrs pre-treatment with MG132 followed by compound addition measured after 2 hrs by fluorescence staining-based confocal microscopic analysis
T1 sequence (whole entry): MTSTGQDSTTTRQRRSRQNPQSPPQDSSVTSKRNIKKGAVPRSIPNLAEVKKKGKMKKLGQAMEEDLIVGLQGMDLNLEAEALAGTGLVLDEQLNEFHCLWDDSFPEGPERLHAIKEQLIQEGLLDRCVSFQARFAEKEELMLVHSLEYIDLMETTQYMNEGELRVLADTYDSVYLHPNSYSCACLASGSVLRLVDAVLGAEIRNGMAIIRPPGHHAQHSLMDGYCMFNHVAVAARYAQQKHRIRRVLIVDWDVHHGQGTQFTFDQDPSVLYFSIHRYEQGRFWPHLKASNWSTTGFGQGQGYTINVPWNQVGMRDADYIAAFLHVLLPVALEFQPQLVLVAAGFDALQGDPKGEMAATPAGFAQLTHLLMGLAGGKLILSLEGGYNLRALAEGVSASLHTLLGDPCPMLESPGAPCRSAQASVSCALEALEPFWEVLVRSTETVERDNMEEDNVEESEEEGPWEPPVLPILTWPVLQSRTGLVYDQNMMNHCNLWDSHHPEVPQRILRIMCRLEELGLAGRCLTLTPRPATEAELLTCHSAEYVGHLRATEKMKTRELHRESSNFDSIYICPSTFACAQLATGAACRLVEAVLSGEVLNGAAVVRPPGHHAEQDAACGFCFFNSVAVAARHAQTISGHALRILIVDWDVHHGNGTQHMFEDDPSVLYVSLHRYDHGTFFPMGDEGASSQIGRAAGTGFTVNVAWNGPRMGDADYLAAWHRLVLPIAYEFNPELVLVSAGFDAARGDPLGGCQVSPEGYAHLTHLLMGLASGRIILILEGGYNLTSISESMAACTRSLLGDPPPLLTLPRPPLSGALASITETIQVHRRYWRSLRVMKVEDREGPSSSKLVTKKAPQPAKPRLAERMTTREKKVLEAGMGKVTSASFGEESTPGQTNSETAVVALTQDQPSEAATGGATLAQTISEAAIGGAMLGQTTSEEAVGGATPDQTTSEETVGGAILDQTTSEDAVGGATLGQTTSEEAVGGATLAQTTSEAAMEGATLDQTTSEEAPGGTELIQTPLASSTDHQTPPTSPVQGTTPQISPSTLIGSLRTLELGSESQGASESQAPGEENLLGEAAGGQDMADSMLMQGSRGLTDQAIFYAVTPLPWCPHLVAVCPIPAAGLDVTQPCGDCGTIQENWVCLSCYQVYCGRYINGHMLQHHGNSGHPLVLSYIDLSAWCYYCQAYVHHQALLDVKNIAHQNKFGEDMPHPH
Procedure, shortened: (§3)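 A549 cells (DMEM, 10% FBS, 37 °C, 5% CO2) given DMSO or 5 μM MG132 for 24 h, fixed in 4% formaldehyde/PBS 20 min, then stained with 2 μM compound in PBS for 2 h. For antibody co-staining, cells were permeabilized with 0.1% Triton X-100, BSA-blocked, and probed overnight at 4 °C with anti-HDAC6 or anti-ubiquitin antibody plus Alexa 647 secondary before the compound. Confocal imaging: compound ex 405/em 500–600 nm; antibody ex 633/em 650–750 nm.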

[5] = target: T2, Polyamine deacetylase HDAC10 (Homo sapiens, UniProt Q969S8); test: Inhibition of HDAC10 (unknown origin) using Boc-Lys(acetyl)-AMC as substrate after 30 mins by fluorescence assay; procedure, shortened: as §1
T2 sequence (Q969S8 whole entry): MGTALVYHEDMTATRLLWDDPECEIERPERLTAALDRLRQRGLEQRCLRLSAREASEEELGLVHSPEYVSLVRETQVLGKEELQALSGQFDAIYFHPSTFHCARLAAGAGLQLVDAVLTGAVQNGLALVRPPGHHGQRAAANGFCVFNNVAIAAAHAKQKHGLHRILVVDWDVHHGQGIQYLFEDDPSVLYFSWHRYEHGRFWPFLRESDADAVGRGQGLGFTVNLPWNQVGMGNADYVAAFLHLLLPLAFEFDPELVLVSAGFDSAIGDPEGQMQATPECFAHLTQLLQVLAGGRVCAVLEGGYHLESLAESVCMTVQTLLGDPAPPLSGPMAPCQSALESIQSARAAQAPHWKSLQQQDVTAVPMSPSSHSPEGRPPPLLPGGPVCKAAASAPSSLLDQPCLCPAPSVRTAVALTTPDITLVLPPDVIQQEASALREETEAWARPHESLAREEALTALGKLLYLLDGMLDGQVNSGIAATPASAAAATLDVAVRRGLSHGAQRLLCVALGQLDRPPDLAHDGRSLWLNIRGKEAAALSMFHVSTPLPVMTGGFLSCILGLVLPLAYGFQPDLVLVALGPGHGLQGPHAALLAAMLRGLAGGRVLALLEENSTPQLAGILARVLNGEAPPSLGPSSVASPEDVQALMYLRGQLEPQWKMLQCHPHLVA

[6] = Drug uptake in cytoplasm of human A549 cells assessed as diffused staining in cytoplasm at 2 uM added after 24 hrs pre-treatment with DMSO followed by compound addition measured after 2 hrs by fluorescence staining-based confocal microscopic analysis; assay type: ADME, subcellular; details: a549, 24 h; procedure, shortened: as §3
[7] = target: T3, Histone deacetylase 8 (Homo sapiens, UniProt Q9BY41); test: Inhibition of HDAC8 (unknown origin) using Boc-Lys(acetyl)-AMC as substrate after 30 mins by fluorescence assay; procedure, shortened: as §1
T3 sequence (Q9BY41 whole entry): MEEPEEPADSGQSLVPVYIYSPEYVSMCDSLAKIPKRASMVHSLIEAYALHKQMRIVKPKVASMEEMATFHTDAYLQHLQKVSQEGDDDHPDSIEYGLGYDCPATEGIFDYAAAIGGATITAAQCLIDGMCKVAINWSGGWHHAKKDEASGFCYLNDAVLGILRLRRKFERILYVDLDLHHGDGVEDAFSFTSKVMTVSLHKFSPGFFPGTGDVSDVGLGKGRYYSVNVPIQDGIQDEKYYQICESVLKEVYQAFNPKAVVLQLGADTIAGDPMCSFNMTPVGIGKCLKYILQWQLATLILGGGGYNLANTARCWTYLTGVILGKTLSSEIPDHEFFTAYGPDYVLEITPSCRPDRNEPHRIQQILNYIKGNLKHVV

[8] = target: T4, Protein deacetylase HDAC6 (Homo sapiens, UniProt Q9UBN7); test: Inhibition of human recombinant full-length HDAC6 expressed in baculovirus infected Sf9 cells using Boc-Lys(acetyl)-AMC as substrate after 30 mins by fluorescence assay
T4 sequence (Q9UBN7 whole entry): T1 sequence (whole entry)

[9] = target: Histone deacetylase 3 (Homo sapiens, UniProt O15379); test: Inhibition of human recombinant full-length C-terminal GST-tagged HDAC3 expressed in baculovirus infected Sf9 cells using Boc-Lys(acetyl)-AMC as substrate after 30 mins by fluorescence assay
Sequence of Histone deacetylase 3 (O15379 whole entry): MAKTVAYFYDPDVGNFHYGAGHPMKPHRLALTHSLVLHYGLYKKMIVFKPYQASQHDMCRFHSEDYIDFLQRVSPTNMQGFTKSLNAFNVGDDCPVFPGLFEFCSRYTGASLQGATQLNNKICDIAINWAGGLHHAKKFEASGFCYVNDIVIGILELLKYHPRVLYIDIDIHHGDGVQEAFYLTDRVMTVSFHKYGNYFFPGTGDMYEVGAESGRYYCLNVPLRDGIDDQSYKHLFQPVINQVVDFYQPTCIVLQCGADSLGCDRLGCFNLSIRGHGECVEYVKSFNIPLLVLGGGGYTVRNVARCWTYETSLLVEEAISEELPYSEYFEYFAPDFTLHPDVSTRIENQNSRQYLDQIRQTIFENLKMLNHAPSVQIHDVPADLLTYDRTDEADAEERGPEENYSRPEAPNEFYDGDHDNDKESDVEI

[10] = target: T1, Protein deacetylase HDAC6 (Homo sapiens); test: Binding affinity to HDAC6 in aggresomes of human A549 cells assessed as relocation of compound to single bright juxtanuclear structure at 2 uM added after 24 hrs pre-treatment with MG132 followed by compound addition measured after 2 hrs by fluorescence staining-based confocal microscopic analysis; procedure, shortened: as §3
[11] = target: Histone deacetylase 4 (Homo sapiens, UniProt P56524); test: Inhibition of HDAC4 (unknown origin) using Boc-Lys(acetyl)-AMC as substrate after 30 mins by fluorescence assay; procedure, shortened: as §1
Sequence of Histone deacetylase 4 (P56524 whole entry): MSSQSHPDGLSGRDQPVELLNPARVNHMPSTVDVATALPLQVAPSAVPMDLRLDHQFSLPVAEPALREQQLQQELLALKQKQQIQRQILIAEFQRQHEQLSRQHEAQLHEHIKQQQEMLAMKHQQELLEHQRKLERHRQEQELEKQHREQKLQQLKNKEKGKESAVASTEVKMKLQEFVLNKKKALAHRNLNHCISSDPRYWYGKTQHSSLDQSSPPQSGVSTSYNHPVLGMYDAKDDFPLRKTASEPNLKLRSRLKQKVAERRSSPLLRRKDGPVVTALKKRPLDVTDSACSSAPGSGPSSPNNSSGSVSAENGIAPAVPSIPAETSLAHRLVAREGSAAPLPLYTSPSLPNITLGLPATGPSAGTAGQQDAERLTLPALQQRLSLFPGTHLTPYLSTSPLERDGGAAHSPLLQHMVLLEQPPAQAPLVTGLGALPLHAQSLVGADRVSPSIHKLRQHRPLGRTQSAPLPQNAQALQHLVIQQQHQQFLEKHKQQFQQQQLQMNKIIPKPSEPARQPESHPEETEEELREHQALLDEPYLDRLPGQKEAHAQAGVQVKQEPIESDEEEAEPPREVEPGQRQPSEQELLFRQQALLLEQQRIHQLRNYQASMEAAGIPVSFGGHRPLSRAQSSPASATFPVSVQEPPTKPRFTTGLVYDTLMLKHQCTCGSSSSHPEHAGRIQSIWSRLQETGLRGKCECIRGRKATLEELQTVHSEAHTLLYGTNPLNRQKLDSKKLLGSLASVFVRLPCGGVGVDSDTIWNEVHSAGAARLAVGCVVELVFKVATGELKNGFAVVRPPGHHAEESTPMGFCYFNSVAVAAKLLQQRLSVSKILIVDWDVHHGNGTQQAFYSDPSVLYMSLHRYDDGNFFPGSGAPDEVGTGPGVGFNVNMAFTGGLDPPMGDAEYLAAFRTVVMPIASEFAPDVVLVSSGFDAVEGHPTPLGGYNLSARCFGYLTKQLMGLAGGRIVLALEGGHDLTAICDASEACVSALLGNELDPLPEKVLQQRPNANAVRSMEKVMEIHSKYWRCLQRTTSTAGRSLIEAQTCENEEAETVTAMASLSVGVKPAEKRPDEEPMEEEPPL

[12] = target: T5, Histone deacetylase 7 (Homo sapiens, UniProt Q8WUI4); test: Inhibition of HDAC7 (unknown origin) using Boc-Lys(acetyl)-AMC as substrate after 30 mins by fluorescence assay
T5 sequence (Q8WUI4 whole entry): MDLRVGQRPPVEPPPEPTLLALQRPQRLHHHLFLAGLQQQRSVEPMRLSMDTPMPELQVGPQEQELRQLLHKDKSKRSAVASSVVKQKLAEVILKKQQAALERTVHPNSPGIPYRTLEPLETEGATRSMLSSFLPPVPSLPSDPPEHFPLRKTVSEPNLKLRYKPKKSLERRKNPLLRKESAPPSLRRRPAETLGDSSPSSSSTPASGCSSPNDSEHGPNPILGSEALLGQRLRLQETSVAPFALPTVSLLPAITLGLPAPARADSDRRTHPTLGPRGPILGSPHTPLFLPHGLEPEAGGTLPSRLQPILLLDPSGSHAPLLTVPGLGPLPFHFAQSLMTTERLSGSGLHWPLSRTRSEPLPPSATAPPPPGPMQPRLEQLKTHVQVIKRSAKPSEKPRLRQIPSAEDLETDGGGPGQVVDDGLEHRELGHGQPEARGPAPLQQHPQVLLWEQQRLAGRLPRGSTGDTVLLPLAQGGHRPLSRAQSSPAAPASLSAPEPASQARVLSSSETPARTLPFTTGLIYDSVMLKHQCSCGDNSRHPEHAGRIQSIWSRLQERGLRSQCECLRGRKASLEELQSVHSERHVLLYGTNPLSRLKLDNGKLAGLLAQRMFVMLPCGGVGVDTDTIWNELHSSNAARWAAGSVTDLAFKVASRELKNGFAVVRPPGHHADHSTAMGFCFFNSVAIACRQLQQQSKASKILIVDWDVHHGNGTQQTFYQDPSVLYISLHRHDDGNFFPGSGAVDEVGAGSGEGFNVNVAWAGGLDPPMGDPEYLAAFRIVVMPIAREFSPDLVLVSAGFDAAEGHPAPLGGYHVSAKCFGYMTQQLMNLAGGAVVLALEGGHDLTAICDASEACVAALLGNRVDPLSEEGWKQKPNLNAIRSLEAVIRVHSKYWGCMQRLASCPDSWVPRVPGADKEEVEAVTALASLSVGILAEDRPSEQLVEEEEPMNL

[13] = target: T6, Histone deacetylase 11 (Homo sapiens, UniProt Q96DB2); test: Inhibition of HDAC11 (unknown origin) using Boc-Lys(acetyl)-AMC as substrate after 30 mins by fluorescence assay; procedure, shortened: as §1
T6 sequence (Q96DB2 whole entry): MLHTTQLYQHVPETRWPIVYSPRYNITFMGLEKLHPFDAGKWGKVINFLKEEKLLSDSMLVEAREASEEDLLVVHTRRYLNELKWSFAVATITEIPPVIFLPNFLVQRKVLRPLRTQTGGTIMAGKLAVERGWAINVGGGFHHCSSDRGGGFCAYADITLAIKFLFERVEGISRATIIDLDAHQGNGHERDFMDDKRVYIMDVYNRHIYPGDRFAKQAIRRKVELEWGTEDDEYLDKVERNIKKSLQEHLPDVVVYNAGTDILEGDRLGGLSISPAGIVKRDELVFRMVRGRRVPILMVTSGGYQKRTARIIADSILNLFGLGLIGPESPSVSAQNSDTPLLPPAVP

[14] = Drug uptake in human A549 cells assessed as intracellular distribution at 2 uM added after 24 hrs pre-treatment with MG132 followed by compound addition measured after 2 hrs by fluorescence staining-based confocal microscopic analysis; assay type: ADME, cell-based; details: a549, 24 h; procedure, shortened: as §3
[15] = target: Histone deacetylase 1/2/3 (Homo sapiens) (UniProt Q13547+O15379+Q92769); details: A549, at 500 nM
[16] = target: Histone deacetylase 9 (Homo sapiens, UniProt Q9UKV0); test: Inhibition of HDAC9 (unknown origin) using Boc-Lys(acetyl)-AMC as substrate after 30 mins by fluorescence assay; procedure, shortened: as §1
Sequence of Histone deacetylase 9 (Q9UKV0 whole entry): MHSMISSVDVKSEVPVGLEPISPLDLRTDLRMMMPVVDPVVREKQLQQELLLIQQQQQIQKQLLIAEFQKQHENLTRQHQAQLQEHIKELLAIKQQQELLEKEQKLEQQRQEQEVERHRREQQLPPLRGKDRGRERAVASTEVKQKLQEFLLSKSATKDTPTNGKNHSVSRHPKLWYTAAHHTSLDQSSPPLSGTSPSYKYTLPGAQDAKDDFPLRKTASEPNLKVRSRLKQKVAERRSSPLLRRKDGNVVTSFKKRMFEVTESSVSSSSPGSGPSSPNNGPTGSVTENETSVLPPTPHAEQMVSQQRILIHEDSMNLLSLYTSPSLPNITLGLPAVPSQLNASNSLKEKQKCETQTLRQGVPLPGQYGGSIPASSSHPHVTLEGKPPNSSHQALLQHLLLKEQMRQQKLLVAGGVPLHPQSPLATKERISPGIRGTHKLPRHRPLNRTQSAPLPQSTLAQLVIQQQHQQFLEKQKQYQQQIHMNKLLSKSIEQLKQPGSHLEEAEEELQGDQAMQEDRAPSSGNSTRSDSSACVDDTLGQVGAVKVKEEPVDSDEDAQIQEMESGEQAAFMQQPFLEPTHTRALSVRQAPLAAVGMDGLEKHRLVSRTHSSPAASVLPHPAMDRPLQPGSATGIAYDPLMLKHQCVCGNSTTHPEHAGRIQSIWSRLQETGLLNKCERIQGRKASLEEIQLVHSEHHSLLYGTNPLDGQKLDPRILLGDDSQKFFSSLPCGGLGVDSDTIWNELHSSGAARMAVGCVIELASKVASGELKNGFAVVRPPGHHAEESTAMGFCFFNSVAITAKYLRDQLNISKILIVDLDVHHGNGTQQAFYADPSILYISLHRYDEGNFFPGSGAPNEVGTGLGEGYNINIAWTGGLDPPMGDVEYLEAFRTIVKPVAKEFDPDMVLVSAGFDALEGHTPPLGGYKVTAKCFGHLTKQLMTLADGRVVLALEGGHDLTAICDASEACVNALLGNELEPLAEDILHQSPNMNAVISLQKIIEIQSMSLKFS

[17] = target: T1, Protein deacetylase HDAC6 (Homo sapiens); test: as §2, with “induction of co-localization” for “formation”, “structures with polyubiquitin” for “structures”; procedure, shortened: as §3

Sequence of Histone deacetylase 5 (Q9UQL6 whole entry, canonical isoform): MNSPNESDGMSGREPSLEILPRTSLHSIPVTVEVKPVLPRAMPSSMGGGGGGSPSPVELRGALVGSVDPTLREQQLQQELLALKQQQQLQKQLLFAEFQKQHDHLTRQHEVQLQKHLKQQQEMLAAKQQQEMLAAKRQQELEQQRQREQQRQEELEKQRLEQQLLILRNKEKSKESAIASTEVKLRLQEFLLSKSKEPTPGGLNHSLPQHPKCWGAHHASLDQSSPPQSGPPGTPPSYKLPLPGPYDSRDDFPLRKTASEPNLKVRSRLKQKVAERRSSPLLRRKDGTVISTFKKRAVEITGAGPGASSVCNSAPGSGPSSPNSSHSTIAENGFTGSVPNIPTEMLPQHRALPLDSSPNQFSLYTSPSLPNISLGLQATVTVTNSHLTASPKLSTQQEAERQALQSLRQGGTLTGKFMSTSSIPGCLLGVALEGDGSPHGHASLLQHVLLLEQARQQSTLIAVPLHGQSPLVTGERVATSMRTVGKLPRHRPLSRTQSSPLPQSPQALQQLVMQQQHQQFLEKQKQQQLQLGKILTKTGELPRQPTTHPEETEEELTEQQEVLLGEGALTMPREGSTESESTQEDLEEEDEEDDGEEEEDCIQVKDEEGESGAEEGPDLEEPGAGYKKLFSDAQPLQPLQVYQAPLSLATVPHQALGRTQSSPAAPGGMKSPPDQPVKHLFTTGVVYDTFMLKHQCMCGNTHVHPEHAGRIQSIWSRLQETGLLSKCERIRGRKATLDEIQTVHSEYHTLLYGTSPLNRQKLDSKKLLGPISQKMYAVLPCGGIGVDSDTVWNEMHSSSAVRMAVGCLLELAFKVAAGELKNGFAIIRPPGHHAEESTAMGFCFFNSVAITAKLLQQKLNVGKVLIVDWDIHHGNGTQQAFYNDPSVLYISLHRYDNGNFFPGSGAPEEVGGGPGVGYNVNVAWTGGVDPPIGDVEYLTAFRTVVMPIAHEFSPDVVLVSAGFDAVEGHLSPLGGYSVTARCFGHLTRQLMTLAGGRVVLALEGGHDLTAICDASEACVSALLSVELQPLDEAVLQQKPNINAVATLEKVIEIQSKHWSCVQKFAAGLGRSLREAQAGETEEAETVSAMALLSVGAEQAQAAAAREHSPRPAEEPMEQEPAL

| IC50 [1] | IC50 [2] | IC50 [3] | Activity [4] | IC50 [5] | Drug uptake [6] | IC50 [7] | IC50 [8] | IC50 [9] | Activity [10] | IC50 [11] | IC50 [12] | IC50 [13] | Drug uptake [14] | inhibition [15] | IC50 [16] | Activity [17] | SMILES |
| --- | --- | --- | --- | --- | --- | --- | --- | --- | --- | --- | --- | --- | --- | --- | --- | --- | --- |
| > 100000 nM | > 20000 nM | > 100000 nM | Active | 1870 nM | Active | 3050 nM | 139 nM | > 30000 nM | Active | > 100000 nM | > 100000 nM | > 10000 nM | Active | inactive | > 30000 nM | Active | O=C(NO)c1ccc(CCN2C(=O)c3cccc4c(N5CCOCC5)ccc(c34)C2=O)cc1 |
|  | 5.25 nM | 25.6 nM | inactive |  |  |  | 0.65 nM | 2.65 nM |  |  |  |  |  |  |  |  | O=C(CCCCCN1C(=O)c2cccc3c(N4CCOCC4)ccc(c23)C1=O)NO |
|  | 36.2 nM | 98.8 nM | inactive |  |  |  | 2.7 nM | 11.1 nM |  |  |  |  |  | Active |  |  | O=C(NO)c1ccc(CN2C(=O)c3cccc4c(N5CCOCC5)ccc(c34)C2=O)cc1 |
